Shown are actives, neighbours in structure and some others; about 2.4% of the full set was active somewhere.
S1P4 agonist: human S1P4 receptor agonism; O95977; S1P4-expressing cell line, agonist reporter assay; activation, % at 4.98 µM; 0.35% of 220,000 active; in the data active means activation above about 11%;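 further: 0% = DMSO vehicle and 100% = reference agonist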
S1P4 antagonist: antagonists of human S1P4 receptor; AID 1510; 0.26% of 220,000 active; S1P4-expressing cells, antagonist mode, reporter read-out; inhibition, % at 4.98 µM; O95977; in the data active means inhibition above about 29%;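 further: 0% = wells stimulated with agonist and 100% = vehicle wells without agonist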
NPY2 pot ag: potentiates or activates human NPY-Y2 receptor | P49146 | cells expressing NPY-Y2, potentiator/agonist read-out | 0.45% of 220,000 active | activation, % at 3.6 µM | AID 1359; in the data active means activation above about 27%;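 further: cells stimulated with NPY near EC25 plus isoproterenol at EC100; 0% = vehicle plus submaximal agonist and 100% = vehicle plus saturating agonist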
Target sequence (P49146 whole entry, looked up): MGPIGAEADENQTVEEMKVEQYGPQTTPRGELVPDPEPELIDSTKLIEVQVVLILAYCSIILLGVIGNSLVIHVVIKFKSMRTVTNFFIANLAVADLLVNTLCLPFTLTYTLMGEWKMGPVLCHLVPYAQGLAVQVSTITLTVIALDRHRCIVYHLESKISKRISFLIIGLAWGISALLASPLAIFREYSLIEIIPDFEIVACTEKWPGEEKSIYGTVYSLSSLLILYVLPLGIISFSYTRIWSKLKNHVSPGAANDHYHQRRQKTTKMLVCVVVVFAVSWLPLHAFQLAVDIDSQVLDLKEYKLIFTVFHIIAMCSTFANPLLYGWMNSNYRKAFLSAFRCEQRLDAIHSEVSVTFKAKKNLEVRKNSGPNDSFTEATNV
NPY1 pot ag: potentiators or agonists of human neuropeptide Y receptor Y1 | P25929 | NPY-Y1 expressing cells, potentiator/agonist activation | activation, % at 3.6 µM | 0.37% of 220,000 active; in the data active means activation above about 33%, passing the limit was not always enough;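 further: cells stimulated with NPY at EC10 then isoproterenol at EC100; 0% = low agonist plus stimulus and 100% = saturating agonist plus stimulus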
NPY Y1 blocker: NPY-Y1 (human) receptor antagonism; inhibition, % at 3.6 µM; HEK293-CNG Y1 cells, membrane potential fluorescence; NPY at EC95, then isoproterenol; 1% of 200,000 active; AID 1040; P25929;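 active means inhibition above the campaign mean inhibition of all tested compounds plus 3 SD, cut at about 20% in these data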;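 further: 0% = DMSO wells given NPY plus isoproterenol and 100% = isoproterenol alone without NPY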
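material = HEK293 cells with Y1 receptor plus CNG channel | also added = NPY 25 nM then isoproterenol 1 µM plus Ro 20-1724 25 µM | schedule = dye 3 h, compound 60 min room temperature, stimulation 45 min | measured by = membrane potential fluorescence | benchmarks = high control isoproterenol alone, low control NPY with isoproterenol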
NPY Y2 blocker: NPY-Y2 (human) receptor antagonism; P49146; NPY-Y2 expressing cells, antagonist mode; inhibition, % at 2.7 µM; 0.99% of 140,000 active; AID 793; in the data active means inhibition above about 17%;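 further: 0% = vehicle with agonist challenge and 100% = reference antagonist with challenge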
NPY-Y1 antag ct: antagonizes human NPY-Y1, counter-screen to NPY-Y2 antagonists; shares compounds with NPY Y2 blocker; cell-based NPY-Y1 antagonism counterscreen; inhibition, % at 3.6 µM; 19% of 710 active; AID 1256; in the data active means inhibition above about 20%;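 further: cells challenged with NPY then isoproterenol with cAMP sensed through a CNG channel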
NPY-Y2 ant conf: human NPY-Y2 antagonism, confirmation | shares compounds with NPY Y2 blocker | HEK293 NPY-Y2 CNG channel, membrane potential fluorescence | inhibition, % at 2.8 µM | 32% of 710 active;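 active means mean inhibition of triplicate wells above the hit cutoff set in the primary screen, cut at about 17% in these data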;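 further: 0% = DMSO with NPY challenge and 100% = BIIE0246 high control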
Starred values were filed as active, the others as inactive; x = no result shown.

SMILES	S1P4 agonist	S1P4 antagonist	NPY2 pot ag	NPY1 pot ag	NPY Y1 blocker	NPY Y2 blocker	NPY-Y1 antag ct	NPY-Y2 ant conf
CN(C1CCCC1)C1CCN(C(=S)Nc2cc(F)cc(F)c2)CC1	-1	-14	3	-5	3	x	x	x
O=C(COC(=O)/C=C/c1ccc(Cl)cc1)Nc1ccc2c(c1)OCCO2	0	-6	7	3	6	17*	14	12
Cc1ccccc1C(=O)Oc1ccc(Br)cc1C(=S)N1CCCC1	-1	-18	-7	-23	7	17*	14	10
O=C(Nc1ccc(Cl)cc1)c1csc(-c2ccccc2)n1	0	-13	-45	-50	20	20*	20	23*
CCCn1c(-c2cccs2)nc2ccccc21	0	-7	-7	-14	-4	3	x	x
CCOC(=O)C1CCCN(c2nc(C)nc3c2oc2ccccc23)C1 (configuration not stated)	0	-10	-22	-10	7	18*	15	14
CN=c1scc(-c2ccccc2F)n1/N=C/c1ccc[nH]1	-1	-9	3	10	3	x	x	x
CC(C(=O)N1CCOCC1)N1C(=O)c2cccc3cccc(c23)C1=O (configuration not stated)	2	-20	-1	-12	-3	x	x	x
COc1ccc(N=c2oc3cc(O)ccc3cc2C(=O)Nc2ccccn2)cc1OC	2	-5	-3	7	-3	x	x	x
C/C(=N/NS(C)(=O)=O)c1ccc2ccccc2c1	-1	5	-3	-10	1	17*	8	5
COc1ccccc1NC(=O)CN(Cc1ccco1)C(=O)c1ccc(Cl)nc1	3	-26	9	-8	-6	x	x	x
COc1cccc(CNC(=S)NC2CCCC2)c1	1	0	7	-9	1	1	x	x
CCOCC(=O)N(CC)Cc1ccccc1	1	-13	5	-5	2	x	x	x
CCOC(=O)c1cc2c(=O)n3ccccc3nc2n(CCCOC)c1=NC(C)=O	8	-16	8	4	-1	21*	1	3
COc1ccc(C2=NOC(CNC(=S)N3CCOCC3)C2)cc1 (configuration not stated)	0	-15	-18	39	x	x	x	x
COc1ccc(-c2ccnc(SCC(=O)c3ccc(Br)cc3)n2)cc1	0	4	0	6	5	21*	42*	42*
O=C(O)c1cc(Cl)c2ccccc2c1O	-1	4	-23	-31	8	20*	21*	11
COc1ccc(-c2nnc3n2N=C(c2cccc(Br)c2)CS3)cc1OC	0	-7	-1	2	2	19*	4	9
O=C(NCc1ccco1)C(c1ccncc1)N(C(=O)Cc1cccs1)c1ccccc1 (configuration not stated)	-1	-26	-14	1	5	x	x	x
S=c1[nH]nc(-c2cc(-c3ccccc3)n[nH]2)n1/N=C/c1ccc(Br)s1	0	15	-23	-19	x	x	x	x
C=CCNC(=O)c1onc(CSc2cccc3ccccc23)c1C(=O)O	1	-10	-31	-11	12	8	x	x
Cc1ccc(-c2nc3ncccc3o2)cc1NC(=O)c1cc2ccccc2o1	0	7	20	10	22*	20*	x	x
Nc1nonc1-c1nc2ccccc2n1Cc1ccc(Cl)cc1	-1	-6	11	7	14	28*	28*	27*
COc1cccc(-c2nnc3n2N=C(c2cc(OC)ccc2OC)CS3)c1	2	-11	-17	-1	9	9	x	x
COc1ccc(CNCc2ccco2)cc1OCc1ccccc1	-2	6	0	-12	8	9	x	x
NC(=O)c1ncc(C(F)(F)F)cc1Cl	1	-1	1	-18	6	x	x	x
CC1=CC(=C2C=CC(=O)C=C2)C=C(C)N1C	1	-3	11	-2	x	x	x	x
Cc1ccc(C(C(=O)NC2CCCCC2)N(Cc2cccnc2)C(=O)C2COc3ccccc3O2)o1 (configuration not stated)	2	5	2	8	7	25*	3	8
Cc1ncc(N=Nc2ccccc2Cl)c(-c2ccccc2)n1	0	-1	14	-26	7	1	x	x

Source: PubChem (The Scripps Research Institute Molecular Screening Center)
